According to ChEMBL document CHEMBL5252636, “Host-guest binding of tetracationic cyclophanes to photodynamic agents inhibits posttreatment phototoxicity and maintains antitumour efficacy” (RSC Med Chem, 2023):
Values belong to the compound of their own block, whether it stands above or below them. Calls of active or inactive are those of the source. The rule behind the calls is not given here.

How the values were obtained:
[1] = Water solubility of compound; assay type: physicochemical
[2] = Phototoxicity in laser irradiated BALB/c mouse implanted with mouse B16-F10 cells at 2 mg/kg, followed by sunlight irradiation for 24 hr; settings: in vivo, 96 h
[3] = Phototoxicity in laser irradiated BALB/c mouse implanted with mouse B16-F10 cells assessed as increase in tumor volume at 4 mg/kg, followed by sunlight irradiation for 0.5 hr and measured on day 13; settings: in vivo, 312 h
[4] = Phototoxicity in laser irradiated BALB/c mouse implanted with mouse B16-F10 cells assessed as skin injury at 4 mg/kg, followed by sunlight irradiation for 0.5 hr and measured on day 11; settings: in vivo, 264 h
H9c2 = assay: Cytotoxicity against rat H9c2 cells assessed as reduction in cell viability up to 100 microg/ml incubated for 24 hrs by MTT assay; assay type: toxicity, cell-based; settings: h9c2, 24 h, up to 100 µg/mL, in the assay text read “CCK-8 assay” for “MTT assay”
Procedure, shortened: (§1)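 CCK-8 viability assay. H9C2 cells were grown in DMEM with 10% FBS, and L02 cells in 1640 medium with 20% FBS, both at 37 °C in 5% CO₂. Cells were seeded at 1×10^4 per well, allowed to adhere for 24 h, then exposed to 0–100 µg/mL for 24 h. CCK-8 was added for 1 h and A450 read. Viability is expressed as % of untreated cells; six independent experiments.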

[5] = Phototoxicity in laser irradiated BALB/c mouse implanted with mouse B16-F10 cells assessed as hair follicle enlargement at 4 mg/kg, sc administered for 3 days followed by sunlight irradiation for 0.5 hr and […] by H and E staining based analysis; assay type: toxicity, organism-based; settings: in vivo, iv, in the assay text read “iv administered” for “sc administered”
Procedure, shortened: (§2)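 Female nude BALB/c mice, 7–8 weeks old, received 1×10^5 B16F10 cells s.c. on the right front back (n=8). At ~20 mm³, mice got Photofrin 4.0 mg/kg i.v. and were kept dark for 24 h. Tumours were then lit with a 635 nm laser (145 mW/cm², 7 min), followed within 30 min by compound 4.0 mg/kg i.v. On day 3 came a solar simulator (100 mW/cm², 30 min). Tumour volume (L×W²/2) was measured daily, skin imaged every 2 days, and H&E done on day 13.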

B16-F10 [6] = assay: Antitumor activity against mouse B16-F10 cells implanted BALB/c mouse assessed as reduction in size at 4 mg/kg
[7] = Phototoxicity in laser irradiated BALB/c mouse implanted with mouse B16-F10 cells assessed as pathological changes in kidney at 4 mg/kg, sc administered for 3 days followed by sunlight irradiation for 0.5 hr and […] by H and E staining based analysis; assay type: toxicity, organism-based; settings: in vivo, iv, in the assay text read “iv administered” for “sc administered”; procedure, shortened: as §2
L02 = assay: Cytotoxicity against human L02 cells assessed as reduction in cell viability up to 100 microg/ml incubated for 24 hrs by MTT assay; assay type: toxicity, cell-based; settings: l02, 24 h, up to 100 µg/mL, in the assay text read “CCK-8 assay” for “MTT assay”; procedure, shortened: as §1
[8] = Hemolytic activity in human RBC assessed as hemolysis up to 100 microg/ml measured after 1 hr; assay type: toxicity, cell-based, Erythrocyte; settings: red blood cells, up to 100 µg/mL, read-out: Activity
Procedure, shortened: (§3)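 Erythrocytes from Sprague Dawley rat or human O-type were used as a 5% (v/v) suspension in normal saline. They were incubated with compound (final 0–100 µg/mL) at 37 °C for 1 h, then centrifuged at 3000 rpm for 10 min at 4 °C. Hemoglobin in the supernatant was read at 545 nm. Saline served as 0% and deionized water as 100% hemolysis.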

[9] = Phototoxicity in laser irradiated BALB/c mouse implanted with mouse B16-F10 cells assessed as pathological changes in skin at 4 mg/kg, followed by sunlight irradiation for 0.5 hr and measured on day 3 by H and E staining based analysis; settings: in vivo
[10] = Hemolytic activity in rat RBC assessed as hemolysis up to 100 microg/ml measured after 1 hr; assay type: toxicity, cell-based, Erythrocyte; settings: red blood cells, up to 100 µg/mL, read-out: Activity; procedure, shortened: as §3
[11] = Phototoxicity in laser irradiated BALB/c mouse implanted with mouse B16-F10 cells assessed as epidermal thickening at 4 mg/kg, sc administered for 3 days followed by sunlight irradiation for 0.5 hr and […] by H and E staining based analysis; assay type: toxicity, organism-based; settings: in vivo, iv, in the assay text read “iv administered” for “sc administered”; procedure, shortened: as §2
[12] = Phototoxicity in laser irradiated BALB/c mouse implanted with mouse B16-F10 cells at 2 mg/kg, followed by sunlight irradiation for 24 hr in presence of dopamine; settings: in vivo, 96 h
[13] = Phototoxicity in laser irradiated BALB/c mouse implanted with mouse B16-F10 cells assessed as pathological changes in lung at 4 mg/kg, followed by sunlight irradiation for 0.5 hr and measured on day 3 by H and E staining based analysis; settings: in vivo
B16-F10 [14] = assay: Antitumor activity against mouse B16-F10 cells implanted BALB/c mouse assessed as increase in tumor cell apoptosis at 4 mg/kg, iv by tunel staining based immunohistochemical analysis

solubility [1]: 20.7 mM
SMILES: C[n+]1ccc(-c2cccc3c(-c4cc[n+](C)cc4)cccc23)cc1.[Cl-].[Cl-]

solubility [1]: 13.1 mM
SMILES: C[n+]1ccc(-c2ccc(-c3cc[n+](C)cc3)c3ccccc23)cc1.[Cl-].[Cl-]

SMILES: [Cl-].[Cl-].[Cl-].[Cl-].c1cc2ccc1C[n+]1ccc(cc1)-c1ccc3cc(ccc3c1)-c1cc[n+](cc1)Cc1ccc(cc1)C[n+]1ccc(cc1)-c1ccc3cc(ccc3c1)-c1cc[n+](cc1)C2
Activity [2]: Non-Toxic | Activity [3]: 1344 mm3 | Activity [4]: Non-Toxic | Activity (H9c2): >= 90% | Activity [5]: Non-Toxic | Activity (B16-F10 [6]): 26 mm3 | Activity [7]: 66% | Activity (L02): >= 90% | hemolysis at 1 h [8]: ≤ 5% | Activity [9]: 67% | hemolysis at 1 h [10]: ≤ 5% | Activity [11]: Non-Toxic | Activity [12]: Non-Toxic | Activity [13]: 41% | Activity (B16-F10 [14]): Active

solubility [1]: 3.5 mM
SMILES: C[n+]1ccc(-c2ccc3cc(-c4cc[n+](C)cc4)ccc3c2)cc1.[Cl-].[Cl-]
